Assay results taken from ChEMBL document CHEMBL1157207, “Synthesis of 3,5-bis(2-indolyl)pyridine and 3-[(2-indolyl)-5-phenyl]pyridine derivatives as CDK inhibitors and cytotoxic agents” (Bioorg Med Chem, 2008).

How the values were obtained:
[1] = Inhibition of starfish CDK1/cyclin B; parameters: species or system Marthasterias glacialis
Summary of the method: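 CDK1/cyclin B taken from M-phase starfish (Marthasterias glacialis) oocytes and affinity-purified on p9CKShs1-sepharose beads, eluted with free p9CKShs1. Assayed in buffer C with 1 mg/ml histone H1 and 15 µM [γ-33P]ATP, 30 µl final, 10 min at 30 °C. Detection by P81 phosphocellulose paper binding and scintillation counting. IC50 averaged from two experiments.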

[2] = test system: CCRF-CEM; experiment: Cytotoxicity against human CEM cells; type: functional, cell-based
Summary of the method: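 CEM human leukaemia cells kept in RPMI 1640 with 10% FBS, 2 mM glutamine, penicillin/streptomycin, 37 °C, 5% CO2. Exponentially growing cells seeded at 2×10^4 per well with various drug concentrations, 72 h at 37 °C; tetrazolium dye (CellTiter 96 AQueous One) then added for 2 h, absorbance read at 492 nm. IC50 averaged from two experiments.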

[3] = Inhibition of pig brain GSK3alpha/beta; parameters: species or system Sus scrofa
Summary of the method: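 GSK-3α/β purified from porcine brain, diluted 1/100 in 1 mg/ml BSA, 10 mM DTT. Assayed in buffer A (pH 7.5, with heparin) with GS-1 peptide (5 µl of 40 µM) as substrate and 15 µM [γ-33P]ATP, 30 µl final, 30 min at 30 °C. Detection by P81 phosphocellulose paper binding, phosphoric acid washes, scintillation counting. IC50 averaged from two experiments; DMSO controls.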

[4] = Inhibition of recombinant CDK5/p25 expressed in Escherichia coli
Summary of the method: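 Recombinant CDK5 and p25 expressed in E. coli as GST fusions, purified on glutathione-agarose and mixed in equal amounts. Assayed in buffer C with 1 mg/ml histone H1 and 15 µM [γ-33P]ATP, 30 µl final, 10 min at 30 °C. Detection by P81 phosphocellulose paper binding and scintillation counting. IC50 averaged from two experiments.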

| SMILES | IC50 [3] | IC50 [4] | IC50 [1] | IC50 [2] |
| --- | --- | --- | --- | --- |
| CN(C)CCOc1ccc(-c2cncc(-c3cc4cc(O)ccc4n3CCN(C)C)c2)cc1 | > 10 µM | – | > 10 µM | 31.9 µM |
| CN(C)CCCOc1ccc(-c2cncc(-c3cc4cc(O)ccc4n3CCCN(C)C)c2)cc1 | > 10 µM | – | > 10 µM | 12.7 µM |
| Oc1ccc(-c2cncc(-c3cc4cc(O)ccc4[nH]3)c2)cc1 | 40 µM | 1.5 µM | 0.31 µM | 14.5 µM |
| CN(C)CCn1c(-c2cncc(-c3cc4cc(O)ccc4n3CCN(C)C)c2)cc2cc(O)ccc21 | > 10 µM | – | > 10 µM | 14.8 µM |
| Oc1ccc(-c2cncc(-c3cc4ccccc4[nH]3)c2)cc1 | > 100 µM | 0.9 µM | 0.7 µM | 4.67 µM |
| CN(C)CCCn1c(-c2cncc(-c3cc4cc(O)ccc4n3CCCN(C)C)c2)cc2cc(O)ccc21 | > 10 µM | – | > 10 µM | 11.1 µM |
| CN(C)CCCOc1ccc(-c2cncc(-c3cc4ccccc4n3CCCN(C)C)c2)cc1 | > 10 µM | – | > 10 µM | 4.19 µM |
| CN(C)CCn1c(-c2cncc(-c3cc4cc(O)ccc4[nH]3)c2)cc2cc(O)ccc21 | > 10 µM | – | > 10 µM | 5.76 µM |
| CN(C)CCCn1c(-c2cncc(-c3cc4cc(O)ccc4[nH]3)c2)cc2cc(O)ccc21 | > 10 µM | – | > 10 µM | 14.2 µM |
| CN(C)CCOc1ccc(-c2cncc(-c3cc4ccccc4n3CCN(C)C)c2)cc1 | > 10 µM | – | > 10 µM | 7.97 µM |

Continued by falling IC50 [3], values first:

| IC50 [3] | IC50 [4] | SMILES | IC50 [1] | IC50 [2] |
| --- | --- | --- | --- | --- |
| 31 µM | 1 µM | CN(C)CCCOc1ccc(-c2cncc(-c3cc4ccccc4[nH]3)c2)cc1 | 0.9 µM | 5.4 µM |
| 30 µM | 1.2 µM | Oc1ccc2[nH]c(-c3cncc(-c4cc5cc(O)ccc5[nH]4)c3)cc2c1 | 0.54 µM | 7.99 µM |
| 4.8 µM | 3.1 µM | CN(C)CCOc1ccc(-c2cncc(-c3cc4ccccc4[nH]3)c2)cc1 | 2.5 µM | 9.02 µM |
| 4.6 µM | 6.7 µM | CN(C)CCOc1ccc(-c2cncc(-c3cc4cc(O)ccc4[nH]3)c2)cc1 | 3.6 µM | 12.3 µM |
| 3.8 µM | 5 µM | CN(C)CCCOc1ccc(-c2cncc(-c3cc4cc(O)ccc4[nH]3)c2)cc1 | 1.9 µM | 5.35 µM |
